# Measurements as given in publication PMC6744591 (Heliyon, 2019).
# How the values were obtained:
# [1] = Pharmacokinetics: plasma concentration of insulin in diabetic rats; type: in vivo; details: for Tmax: plasma insulin, HPLC-UV
# [2] = test system: alloxan induced diabetes rats; assay: Blood glucose lowering in alloxan-induced diabetic rats; type: in vivo, Wister rats
# Outline: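 Alloxan at 150 mg/kg i.p. in normal saline given to Wistar rats (~190 g); rats above 120 mg/dl glucose after 5–7 days counted as diabetic. Rats fasted 12 h, water allowed, fasted throughout; 9 per group. […] Basal glucose taken first; tail-vein glucometer readings at set intervals, triplicate averages.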
substance,measurement,setting,value
insulin [Ins-solu],Tmax,"[1]; oral, 40 IU/kg",3.0 h
same,AUC,"[1]; subcutaneous, 4.0 IU/kg, over 12 h, linear trapezoidal rule, mean ± SD, n = 5",342.56 ± 30.9 µg/mL/h
same,Tmax,"[1]; subcutaneous, 4.0 IU/kg",1.0 h
same,decrease in blood glucose levels,"[2]; fasted, oral, 40.0 I.U/kg, glucometer, % of initial level",1–2%
same,maximum decrease in blood glucose levels,"[2]; fasted, subcutaneous, 4.0 I.U/kg, at 4 h",> 60%
same,time for which decrease in blood glucose level was sustained,"[2]; subcutaneous, 4.0 I.U/kg",over 4 h
